These results are taken from ChEMBL document CHEMBL1146603, “Use of a pharmacophore model to discover a new class of influenza endonuclease inhibitors” (J Med Chem, 2003).

For test [1], the target named is Polymerase acidic protein (Influenza A virus (A/Puerto Rico/8/1934(H1N1)), UniProt P03433). Briefly: Inhibitory concentration against cap-dependent endonuclease activity of influenza virus RNP. Format: functional, unidentified influenza virus. Summed up: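 Gel-based cap-dependent endonuclease assay. 1 nM influenza RNP was incubated with 0.1 nM cap-labeled 20-mer G20 RNA in 50 mM Tris-HCl pH 8 with 1 mM MgCl₂, 20 mM KCl, 1 U/μL RNase inhibitor and 0.3% Triton X-100, for 5 min at 31 °C. Cleavage products were resolved on polyacrylamide gels and quantified by phosphorimager. IC50 came from dose–response curves.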

Test [2] has the same target. Briefly: Inhibitory concentration against cap-dependent endonuclease activity of influenza A/PR/8/34 RNP. Format: functional. Summed up: (§1)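 Cap-dependent transcription run on a filter plate. 10 nM RNP purified from A/PR/8/34 or B/Lee/40 virus was mixed with 0.01 mg/mL AMV RNA, 50 μM GTP, 50 μM CTP, 500 μM ATP and 5 μM [radiolabeled] UTP. Buffer was 50 mM Tris-HCl pH 8 with 100 mM KCl, 5 mM MgCl₂, 10% DMSO, 5 mM DTT and 0.2 mg/mL BSA. Incubation was 90 min at 31 °C. TCA-precipitated RNA was scintillation-counted. IC50 came from dose–response curves.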

Test [3] has as its target Polymerase acidic protein (Influenza B virus (strain B/Lee/1940), UniProt Q9QLI9). As to the kind of experiment: Inhibitory concentration against cap-dependent endonuclease activity of influenza B/Lee/40 RNP. In kind it is functional. Summed up:
as §1

Test [4] concerns unidentified influenza virus. As to the kind of experiment: Effective concentration against influenza virus in MDCK cells. In kind it is functional, organism-based. The essentials: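 Antiviral dose–response read as protection of MDCK cells from influenza virus-induced cell death.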
The target of test [5] is Polymerase acidic protein (Influenza A virus (A/Puerto Rico/8/1934(H1N1))) (UniProt P03433). Briefly: Percent inhibition of cap-dependent endonuclease activity of influenza virus RNP at 100 uM. Format: functional. The note with it: unidentified influenza virus.

Structures are written as SMILES.

Polymerase acidic protein, sequence (Q9QLI9 whole entry): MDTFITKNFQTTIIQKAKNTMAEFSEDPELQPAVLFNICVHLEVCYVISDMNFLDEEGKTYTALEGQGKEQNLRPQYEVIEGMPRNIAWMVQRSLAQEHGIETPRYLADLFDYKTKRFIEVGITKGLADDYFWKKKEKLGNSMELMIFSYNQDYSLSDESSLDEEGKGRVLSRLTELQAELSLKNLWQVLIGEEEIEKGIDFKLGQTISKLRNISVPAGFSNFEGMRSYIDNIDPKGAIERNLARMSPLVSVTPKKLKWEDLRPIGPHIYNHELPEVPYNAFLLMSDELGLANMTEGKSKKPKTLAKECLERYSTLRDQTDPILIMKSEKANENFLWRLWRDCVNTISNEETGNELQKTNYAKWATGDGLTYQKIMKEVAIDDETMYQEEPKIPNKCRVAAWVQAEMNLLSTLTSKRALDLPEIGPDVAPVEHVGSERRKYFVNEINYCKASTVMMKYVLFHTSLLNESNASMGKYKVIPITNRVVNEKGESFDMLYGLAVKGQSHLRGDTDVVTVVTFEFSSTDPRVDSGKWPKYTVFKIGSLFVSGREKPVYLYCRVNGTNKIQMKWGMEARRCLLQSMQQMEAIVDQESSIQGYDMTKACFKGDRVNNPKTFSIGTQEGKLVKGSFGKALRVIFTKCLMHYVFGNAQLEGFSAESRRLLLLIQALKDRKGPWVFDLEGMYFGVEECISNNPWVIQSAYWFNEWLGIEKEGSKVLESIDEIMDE

Usually IC50 stands for the concentration at which inhibition is half-maximal. For the compound `CC(C)CC1=N/C(=C\c2ccc(F)cc2)C(=O)NC1=O`, in test [1], the half-maximal inhibitory concentration (IC50) was over 365 µM. Same read-out and setting: to `O=C(O)C(=O)/C=C(\O)c1ccc(C2CCCCC2)cc1` belongs 5 µM.

As for `CCC(=O)c1c(O)n(O)c2cc(NC(=O)c3ccc(Cl)cc3Cl)ccc12`, half-maximal inhibition in test [2] (IC50) was put at 45 µM.

`O=C1Cc2ccccc2CC(=O)N1O` registered a half-inhibitory concentration (IC50) in test [1] of over 1000 µM. Compound `O=C(c1ccccc1)c1c(O)n(O)c2cc(NC(=O)C3CCCCC3)ccc12` showed a half-inhibitory concentration (IC50) in test [2] of 18 µM. That is a double-digit micromolar value. For orientation: EC50 means the midpoint of the concentration-response curve. For the compound `O=C(/C=C/c1ccccc1Cl)Nc1ccc2c(C(=O)c3ccccc3)c(O)n(O)c2c1`, the IC50 is 26 µM in test [3] and 9.5 µM in test [2]. In test [4], this compound gave an EC50 of over 30 µM. For `O=c1c2nccnc2ncn1O`, the IC50 in test [1] was over 500 µM.

Consider `CCC(=O)c1c(O)n(O)c2cc(NC(=O)Nc3cccc(C(=O)O)c3)ccc12`, for which half-maximal inhibition in test [2] (IC50) required 10 µM. The compound `O=C(Nc1ccc2c(C(=O)c3ccccc3)c(O)n(O)c2c1)c1cnc2ccccc2n1` displayed a half-maximal inhibitory concentration (IC50) in test [2] of 17 µM. The same measure, in the same setting: to `O=C(Nc1ccc2c(C(=O)c3ccccc3)c(O)n(O)c2c1)c1ccc(Cl)cc1Cl` belongs 38 µM. As for `CC(=O)c1c(O)n(O)c2cc(NC(=O)c3ccc4ccccc4c3)ccc12`, the half-inhibitory concentration (IC50) in test [3] was determined as 18 µM; in test [2], 9 µM. In addition, the EC50 in test [4] stood at 21 µM.

`CC(C)/C=C1\N=C(CC(C)C)C(=O)N(O)C1=O` displayed an IC50 in test [1] of 5.5 µM. For `CC(=O)c1c(O)n(O)c2cc(NC(=O)Nc3cccc(C(=O)O)c3)ccc12`, the IC50 in test [2] was 14 µM. In other words, the double-digit micromolar range. Still for that read-out and setting: next, `CCC(=O)c1c(O)n(O)c2cc(NC(=O)Nc3ccccc3)ccc12`: 40 µM.

As to `CCC(=O)c1c(O)n(O)c2cc(NC(=O)c3cnc4ccccc4n3)ccc12`, the 50% inhibitory concentration (IC50) in test [2] is 10 µM. Consider `Cc1cc(C(=O)Nc2ccc3c(C(=O)c4ccccc4)c(O)n(O)c3c2)no1`, for which the EC50 in test [4] is over 100 µM. In test [2], this compound had an IC50 of 9.5 µM. `O=C1c2ccccc2C(=O)N1O` had an IC50 in test [1] of over 500 µM.

The compound `CCC(=O)c1c(O)n(O)c2cc(NC(=O)c3cccs3)ccc12` registered an IC50 in test [2] of 35 µM. This lies in the double-digit micromolar range. The term inhibition denotes the drop in the measured response relative to a control, in per cent. Higher therefore signals a response far below the control. The compound `O=C1Cc2ccccc2CN1O` had an inhibition in test [5] of 25%. For the same compound, the IC50 in test [1] was found to be 100 µM. `COCON1C(=O)C(CC(C)C)=N/C(=C\C(C)C)C1=O` came in with an IC50 in test [1] of over 355 µM. The same measure, in the same setting: next, `O=C1CCc2ccccc2C(=O)N1O`: over 1000 µM. In the case of `O=C(Nc1cccc(C(=O)O)c1)Nc1ccc2c(C(=O)c3ccccc3)c(O)n(O)c2c1`, the half-maximal inhibitory concentration (IC50) in test [3] was found to be 6 µM; in test [2], 3 µM. In test [4], the concentration for a half-maximal effect (EC50) is over 100 µM. In the case of `O=C(c1ccccc1)c1c(O)n(O)c2cc(NS(=O)(=O)c3cccs3)ccc12`, it took 48 µM to reach half-maximal inhibition in test [2] (IC50). Take `O=C(Nc1ccc2c(C(=O)c3ccccc3)c(O)n(O)c2c1)c1ccccc1`: the IC50 in test [3] was 56 µM; in test [2], 10 µM. Besides, the EC50 in test [4] was over 90 µM.

In the case of `CON1C(=O)Cc2ccccc2C1=O`, in test [1], the half-maximal inhibitory concentration (IC50) was determined as 710 µM.

Consider `O=C(Nc1ccc2c(C(=O)c3ccccc3)c(O)n(O)c2c1)c1cccs1`, for which half-maximal inhibition in test [2] (IC50) was put at 20 µM. In test [1], `O=c1[nH]c2nccnc2c(=O)n1O` gave an IC50 of 95 µM. For the compound `O=C(Nc1ccc2c(C(=O)c3ccccc3)c(O)n(O)c2c1)c1ccc2ccccc2c1`, the IC50 amounted to 29 µM in test [3] and 8 µM in test [2]. In test [4], this compound came in with an EC50 of over 40 µM. Turning to `CCc1cc(OC)c(OC)c(C(=O)NC[C@@H]2CCCN2CC)c1OC`, in test [2], the half-maximal inhibitory concentration (IC50) is 32 µM. This lies in the double-digit micromolar range. The same measure, in the same setting: next, `CC(=O)c1c(O)n(O)c2cc(NC(=O)c3cnc4ccccc4n3)ccc12`: 11 µM; `CCC(=O)c1c(O)n(O)c2cc(NC(=O)Nc3ccccc3Cl)ccc12`: 50 µM. On the same count and under the same terms, next, `O=C(Nc1ccc2c(C(=O)c3ccccc3)c(O)n(O)c2c1)NC1CCCCC1`: 50 µM; `CCC(=O)c1c(O)n(O)c2cc(NC(=O)Nc3ccc(Cl)cc3)ccc12`: 38 µM. In test [1], `NN1C(=O)Cc2ccccc2C1=O` came in with a half-inhibitory concentration (IC50) of 800 µM. `O=C(Nc1ccccc1)Nc1ccc2c(C(=O)c3ccccc3)c(O)n(O)c2c1` had a half-inhibitory concentration (IC50) in test [2] of 29 µM. Still for that read-out and setting: to `CC(=O)c1c(O)n(O)c2cc(NC(=O)c3cccs3)ccc12` belongs 40 µM; to `CCC(=O)c1c(O)n(O)c2cc(NC(=O)/C=C/c3ccccc3Cl)ccc12`, 8 µM. `O=C(NO)c1ccccc1` [BENZOHYDROXAMATE] returned an IC50 in test [1] of over 500 µM. Compound `CC(=O)c1c(O)n(O)c2cc(NC(=O)/C=C/c3ccccc3Cl)ccc12` displayed an IC50 in test [2] of 26 µM.
